In ChEMBL document CHEMBL1250442, “Inhibiting gene expression at transcription start sites in chromosomal DNA with antigene RNAs” (Nat Chem Biol, 2005):
Active and inactive are the calls of the source.

Assays:
T47D [1] = test: Inhibition of PR-A mRNA gene expression in human T47D cells at 100 nM by syber green assay; format: functional
Outline: (§1)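 T47D cells plated at 80,000/well without antibiotics two days before Oligofectamine transfection with agRNA duplex (25 or 100 nM final); medium changed at 24 h, harvest day 5 unless stated otherwise. TRIzol total RNA; PR mRNA by real-time PCR with SYBR Green: 50 °C 2 min, 95 °C 10 min, 40 cycles 95 °C 15 s/60 °C 1 min.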

T47D [2] = test: Effect of DNA methylation at (-112) CpG site near PR-B transcription start site (-13) in human T47D cells by sodium bisulfite sequencing analysis; format: functional, cell-based
Outline: (§2)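 T47D cells (RPMI-1640, 10% FBS, NEAA, insulin; 37 °C, 5% CO2) transfected with agRNA duplexes via Oligofectamine, medium changed at 24 h. Genomic DNA bisulphite-treated, regions around AR and hPR-B start sites PCR-amplified (HotStarTaq, 100 ng treated DNA), gel-purified, TOPO TA cloned; 5–15 colonies per plate miniprepped and sequenced.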

T47D [3] = test: Effect of DNA methylation at (+125) CpG site near PR-B transcription start site (-13) in human T47D cells by sodium bisulfite sequencing analysis; format: functional, cell-based
Outline: (§3)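 T47D cells grown in RPMI-1640 with 10% FBS, 0.5% NEAA, insulin and P/S at 37 °C, 5% CO2. They were plated at 80,000 cells/well 2 days before lipid transfection with 25 nM or 100 nM duplex, with medium changed at 24 h. Cells were harvested 5 days post-transfection. 100 ng bisulfite-treated DNA was PCR-amplified, and products were TA-cloned. 5–15 colonies per plate were sequenced.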

T47D [4] = test: Effect of DNA methylation at (+162) CpG site near PR-B transcription start site (-13) in human T47D cells by sodium bisulfite sequencing analysis; format: functional, cell-based; outline: as §3
T47D [5] = test: Effect of DNA methylation at (-75) CpG site near PR-B transcription start site (-13) in human T47D cells by sodium bisulfite sequencing analysis; format: functional, cell-based; outline: as §2
T47D [6] = test: Effect of DNA methylation at (-23) CpG site near PR-B transcription start site (-13) in human T47D cells by sodium bisulfite sequencing analysis; format: functional, cell-based; outline: as §2
T47D [7] = test: Effect of DNA methylation at (+362) CpG site near PR-B transcription start site (-13) in human T47D cells by sodium bisulfite sequencing analysis; format: functional, cell-based; outline: as §3
T47D [8] = test: Effect of DNA methylation at (-46) CpG site near PR-B transcription start site (-13) in human T47D cells by sodium bisulfite sequencing analysis; format: functional, cell-based; outline: as §2
T47D [9] = test: Effect of DNA methylation at (+353) CpG site near PR-B transcription start site (-13) in human T47D cells by sodium bisulfite sequencing analysis; format: functional, cell-based; outline: as §3
T47D [10] = test: Inhibition of PR-B gene expression in human T47D cells at 25 nM by syber green assay; format: functional; outline: as §1
T47D [11] = test: Effect of DNA methylation at (+356) CpG site near PR-B transcription start site (-13) in human T47D cells by sodium bisulfite sequencing analysis; format: functional, cell-based; outline: as §3
T47D [12] = test: Effect of DNA methylation at (+267) CpG site near PR-B transcription start site (-13) in human T47D cells by sodium bisulfite sequencing analysis; format: functional, cell-based; outline: as §3
T47D [13] = test: Effect of DNA methylation at (+225) CpG site near PR-B transcription start site (-13) in human T47D cells by sodium bisulfite sequencing analysis; format: functional, cell-based; outline: as §3
T47D [14] = test: Effect of DNA methylation at (+216) CpG site near PR-B transcription start site (-13) in human T47D cells by sodium bisulfite sequencing analysis; format: functional, cell-based; outline: as §3
T47D [15] = test: Effect of DNA methylation at (+166) CpG site near PR-B transcription start site (-13) in human T47D cells by sodium bisulfite sequencing analysis; format: functional, cell-based; outline: as §3
T47D [16] = test: Effect of DNA methylation at (+335) CpG site near PR-B transcription start site (-13) in human T47D cells by sodium bisulfite sequencing analysis; format: functional, cell-based; outline: as §3
T47D [17] = test: Effect of DNA methylation at (+41) CpG site near PR-B transcription start site (-13) in human T47D cells by sodium bisulfite sequencing analysis; format: functional, cell-based; outline: as §3
T47D [18] = test: Effect of DNA methylation at (+337) CpG site near PR-B transcription start site (-13) in human T47D cells by sodium bisulfite sequencing analysis; format: functional, cell-based; outline: as §3
T47D [19] = test: Inhibition of PR-B mRNA gene expression in human T47D cells at 100 nM by syber green assay; format: functional
Outline: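 T47D cells in RPMI-1640 with 10% FBS, NEAA, insulin, 37 °C, 5% CO2. Plated two days before transfection without antibiotics. Oligofectamine-mediated duplex RNA transfection at 100 nM final, medium changed at 24 h, harvest five days post-transfection. Total RNA extracted with TRIzol. hPR mRNA quantified by SYBR Green qPCR: 50 °C 2 min, 95 °C 10 min, then 40 cycles of 95 °C 15 s / 60 °C 1 min.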

T47D [20] = test: Inhibition of PR-A gene expression in human T47D cells at 25 nM by syber green assay in presence of 10 nM estradiol; format: functional, cell-based
T47D [21] = test: Effect of DNA methylation at (+20) CpG site near PR-B transcription start site (-13) in human T47D cells by sodium bisulfite sequencing analysis; format: functional, cell-based; outline: as §3
T47D [22] = test: Effect of DNA methylation at (+173) CpG site near PR-B transcription start site (-13) in human T47D cells by sodium bisulfite sequencing analysis; format: functional, cell-based; outline: as §3
T47D [23] = test: Effect of DNA methylation at (+319) CpG site near PR-B transcription start site (-13) in human T47D cells by sodium bisulfite sequencing analysis; format: functional, cell-based; outline: as §3
T47D [24] = test: Inhibition of PR-B gene expression in human T47D cells at 25 nM by syber green assay in presence of 10 nM estradiol; format: functional, cell-based
T47D [25] = test: Effect of DNA methylation at (+398) CpG site near PR-B transcription start site (-13) in human T47D cells by sodium bisulfite sequencing analysis; format: functional, cell-based; outline: as §3
T47D [26] = test: Effect of DNA methylation at (+295) CpG site near PR-B transcription start site (-13) in human T47D cells by sodium bisulfite sequencing analysis; format: functional, cell-based; outline: as §3
T47D [27] = test: Effect of DNA methylation at (+379) CpG site near PR-B transcription start site (-13) in human T47D cells by sodium bisulfite sequencing analysis; format: functional, cell-based; outline: as §3
T47D [28] = test: Effect of DNA methylation at (+190) CpG site near PR-B transcription start site (-13) in human T47D cells by sodium bisulfite sequencing analysis; format: functional, cell-based; outline: as §3
T47D [29] = test: Effect of DNA methylation at (+112) CpG site near PR-B transcription start site (-13) in human T47D cells by sodium bisulfite sequencing analysis; format: functional, cell-based; outline: as §3
T47D [30] = test: Effect of DNA methylation at (+149) CpG site near PR-B transcription start site (-13) in human T47D cells by sodium bisulfite sequencing analysis; format: functional, cell-based; outline: as §3
T47D [31] = test: Effect of DNA methylation at (+45) CpG site near PR-B transcription start site (-13) in human T47D cells by sodium bisulfite sequencing analysis; format: functional, cell-based; outline: as §2
T47D [32] = test: Inhibition of PR-A gene expression in human T47D cells at 25 nM by syber green assay; format: functional; outline: as §1
T47D [33] = test: Effect of DNA methylation at (+107) CpG site near PR-B transcription start site (-13) in human T47D cells by sodium bisulfite sequencing analysis; format: functional, cell-based; outline: as §3

Cc1cn(CC(=O)N(CCNC(=O)CN(CCNC(=O)CN(CCNC(=O)CN(CCNC(=O)CN(CCNC(=O)CN(CCNC(=O)CN(CCNC(=O)CN(CCNC(=O)CN(CCNC(=O)CN(CCNC(=O)CN(CCNC(=O)CN(CCNC(=O)CN(CCNC(=O)CN(CCNC(=O)CN(CCNC(=O)CN(CCNC(=O)CN(CCNC(=O)CN(CCNC(=O)CN(CCNC(=O)CN(CCNC(=O)CN)C(=O)Cn2cnc3c(N)ncnc32)C(=O)Cn2cnc3c(N)ncnc32)C(=O)Cn2cnc3c(=O)[nH]c(N)nc32)C(=O)Cn2ccc(N)nc2=O)C(=O)Cn2ccc(=O)[nH]c2=O)C(=O)Cn2cnc3c(=O)[nH]c(N)nc32)C(=O)Cn2ccc(=O)[nH]c2=O)C(=O)Cn2ccc(N)nc2=O)C(=O)Cn2ccc(=O)[nH]c2=O)C(=O)Cn2cnc3c(=O)[nH]c(N)nc32)C(=O)Cn2cnc3c(=O)[nH]c(N)nc32)C(=O)Cn2ccc(N)nc2=O)C(=O)Cn2ccc(N)nc2=O)C(=O)Cn2cnc3c(N)ncnc32)C(=O)Cn2cnc3c(=O)[nH]c(N)nc32)C(=O)Cn2ccc(=O)[nH]c2=O)C(=O)Cn2ccc(N)nc2=O)C(=O)Cn2ccc(N)nc2=O)C(=O)Cn2cnc3c(N)ncnc32)CC(=O)NCCN(CC(=O)NCC(=O)O)C(=O)Cn2cc(C)c(=O)[nH]c2=O)c(=O)[nH]c1=O
inactive: Activity (T47D [2]) | Activity (T47D [3]) | Activity (T47D [4]) | Activity (T47D [5]) | Activity (T47D [6]) | Activity (T47D [7]) | Activity (T47D [8]) | Activity (T47D [9]) | Activity (T47D [11]) | Activity (T47D [12]) | Activity (T47D [13]) | Activity (T47D [14]) | Activity (T47D [15]) | Activity (T47D [16]) | Activity (T47D [17]) | Activity (T47D [18]) | Activity (T47D [21]) | Activity (T47D [22]) | Activity (T47D [23]) | Activity (T47D [25]) | Activity (T47D [26]) | Activity (T47D [27]) | Activity (T47D [28]) | Activity (T47D [29]) | Activity (T47D [30]) | Activity (T47D [31]) | Activity (T47D [33])
80%: inhibition at 0.025 µM (T47D [10])
100%: inhibition at 0.1 µM (T47D [1]) | inhibition at 0.1 µM (T47D [19])
72%: inhibition at 0.025 µM (T47D [32])
active: inhibition (T47D [20]) | inhibition (T47D [24])
